# Test results taken from article PMC2888972 (Molecular cancer therapeutics, 2009).
# Read-outs that look alike come from different tables or passages of the source.
# Tests used:
# Caki-1 cancer [1] = experiment: Growth inhibition assay; assay type: cell-based, human; conditions: for efficacy (maximum growth inhibition observed): 1 to 12.5 µmol/L; for EC50: read-out: potency (EC50, concentration needed to induce half maximal efficacy)
# Method in brief: (§1)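 Stock is 0.01 mol/L in DMSO, kept at −20°C under subdued light. Cells get 1–12.5 µmol/L or equal-volume DMSO, in triplicate, for 48 h. Growth index is mean treated OD over mean control OD, plotted against concentration. Maximal inhibition comes by nonlinear regression from plots of 2–3 independent experiments.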
# 786-O cancer = experiment: Growth inhibition assay; assay type: cell-based, human; conditions: for efficacy (maximum growth inhibition observed): 48 h, 1 to 12.5 µmol/L
# Method in brief: as §1
# RTC91696 normal = experiment: Growth inhibition assay; assay type: cell-based, human; conditions: 48 h; for efficacy (maximum growth inhibition observed): 1 to 12.5 µmol/L; for EC50: read-out: potency (EC50, concentration needed to induce half maximal efficacy)
# HK-2 normal = experiment: Growth inhibition assay; assay type: cell-based, human; conditions: 48 h; for efficacy (maximum growth inhibition observed): 1 to 12.5 µmol/L; for EC50: read-out: potency (EC50, concentration needed to induce half maximal efficacy)
# Method in brief: as §1
# mouse embryos = conditions: animal models; cited from earlier work
# TA98 = experiment: Bacterial mutation
# Caki-1 cancer [2] = experiment: Cell cycle analysis; assay type: cell-based, human; conditions: 10 µmol/L, 24 h
# TA100 = experiment: Bacterial mutation
# Cyclin D1 = experiment: Western blot, Cyclin D1; assay type: cell-based, human; conditions: SHetA2 treatment
# Method in brief: (§2)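 Lysis is in CytoBuster with protease inhibitor cocktail. 100 µg protein is resolved by SDS-PAGE and blotted to nitrocellulose. Blots are probed with mouse monoclonals (Cyclin D1, PARP-1, Caspase 3), then HRP secondary with luminol detection. Stripped blots are reprobed for β-actin or GAPDH as loading control. Solvent-only DMSO cultures serve as control.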
# [3] = animal models; cited from earlier work
# TA1537 = experiment: Bacterial mutation
# normal HK-2 cell lines = experiment: Cell cycle analysis; assay type: cell-based, human; conditions: 10 µmol/L, 24 h
# Caki-1 cancer cell line = experiment: Apoptosis assay; assay type: cell-based, human; conditions: 10 µmol/L SHetA2, Annexin-V-FITC/PI
# [4] = system: RTC 91696 normal cultures; experiment: Apoptosis assay; assay type: cell-based, human; conditions: maximum 72-hour treatment time and 12.5-µmol/L concentration
# Method in brief: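 Floating cells from the medium are pooled with trypsinised adherent cells, pelleted, and stained with Annexin-V-FITC and PI (Vybrant kit #3). Flow cytometry uses 488 nm excitation and 530/575 nm emission. Cultures are at passage 3, in MEMα with EGF 10 ng/mL, hydrocortisone 5 µg/mL, insulin/transferrin/selenous acid 6.35 µg/mL each, 10% FBS and pen/strep. The apoptotic-quadrant percentage comes from four replicate experiments.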
# five bacterial strains = experiment: Bacterial mutation
# WP2 uvrA = experiment: Bacterial mutation
# TA1535 = experiment: Bacterial mutation
# [5] = system: A498 cancer cell line xenograft; experiment: A498 xenograft model; assay type: in vivo; conditions: 20, 40, or 60 mg/kg/day; data not shown
# [6] = system: livers of SHetA2-treated mice; conditions: previous xenograft model; cited from earlier work
# [7] = system: NF-κB transcriptional activity; experiment: NF-κB luciferase reporter assay in Caki-1; assay type: cell-based, human
# E-Cadherin mRNA = experiment: Real-time rtPCR of E-Cadherin in Caki-1 cultures; assay type: cell-based, human
# Method in brief: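 RNA comes from frozen cell pellets (RNeasy). TaqMan real-time PCR for E-Cadherin and 18S is run in triplicate reactions. Expression is normalised to 18S by ΔΔCt and set relative to solvent-only control cultures at each dose or time point. Three independent experiments.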
# [8] = system: Caki-1 renal cancer xenografts; experiment: Caki-1 renal cancer xenograft; conditions: for tumor-related deaths: 4 in untreated control group
# PARP-1 and Caspase 3 = experiment: Western blot, PARP-1 and Caspase 3 cleavage; assay type: cell-based, human; conditions: Caki-1 cultures, 10 µmol/L
# Method in brief: as §2
# [9] = RTC91696 normal, single experiments
# [10] = 1.58 µg/plate (0.004 µmol/L), +S9
# [11] = 1.58 µg/plate (0.004 µmol/L), −S9
# [12] = 5.0 µg/plate (0.012 µmol/L), +S9
# [13] = 15.8 µg/plate (0.039 µmol/L), +S9
# [14] = 50 µg/plate (0.125 µmol/L), +S9
# [15] = 158 µg/plate (0.393 µmol/L), +S9
# [16] = 50 µg/plate (0.125 µmol/L), −S9
# [17] = 158 µg/plate (0.393 µmol/L), −S9
# [18] = 500 µg/plate (1.245 µmol/L), +S9
# [19] = 500 µg/plate (1.245 µmol/L), −S9
# [20] = 1581 µg/plate (3.937 µmol/L), +S9
# [21] = 1581 µg/plate (3.937 µmol/L), −S9
# [22] = 5000 µg/plate (12.452 µmol/L), +S9
# [23] = 5000 µg/plate (12.452 µmol/L), −S9
smiles,measurement,setting,value
COC(=O)c1ccc(NC(=O)Nc2ccc3c(c2)C(C)(C)CC(C)(C)S3)cc1 [SHetD3],efficacy (maximum growth inhibition observed),"Caki-1 cancer [1]; Caki-1 cancer, 48 h",56.99% ± 12.12%
same,EC50,"Caki-1 cancer [1]; Caki-1 cancer, 48 h",7.14 ± 0.22 µM
same,efficacy (maximum growth inhibition observed),786-O cancer,61.52% ± 1.44%
same,EC50,"786-O cancer; read-out: potency (EC50, concentration needed to induce half maximal efficacy), 48 h",7.15 ± 0.81 µM
same,efficacy (maximum growth inhibition observed),RTC91696 normal; [9],46.27% ± 0.95%
same,EC50,RTC91696 normal; [9],9.42 ± 0.43 µM
same,efficacy (maximum growth inhibition observed),HK-2 normal; HK-2 normal,26.37% ± 0.22%
same,EC50,HK-2 normal; HK-2 normal,6.91 ± 0.66 µM
"CC1=C(/C=C/C(C)=C/C=C/C(C)=C/C(=O)O)C(C)(C)CCC1 [t-RA, trans-retinoic acid, reference compound]",efficacy (maximum growth inhibition observed),"Caki-1 cancer [1]; Caki-1 cancer, 48 h",6.46% ± 9.40%
same,EC50,"Caki-1 cancer [1]; Homo sapiens, CAKI-1, 48 h",4.64 ± 1.14 µM
same,efficacy (maximum growth inhibition observed),786-O cancer,0.00% ± 1.43%
same,efficacy (maximum growth inhibition observed),HK-2 normal; HK-2 normal,15.81% ± 0.47%
same,EC50,HK-2 normal; Homo sapiens,6.28 ± 2.19 µM
CC1(C)CC(C)(C)c2cc(NC(=S)Nc3ccc([N+](=O)[O-])cc3)ccc2S1 [SHetA2],teratogenicity,mouse embryos,did not induce skin irritancy or teratogenicity
same,"number of revertant colonies, Mean",TA98; [10],48
same,"number of revertant colonies, Mean",TA98; [11],16
same,"number of revertant colonies, Mean",TA98; [12],45
same,"number of revertant colonies, Mean",TA98; [13],52
same,"number of revertant colonies, Mean",TA98; [14],49
same,"number of revertant colonies, Mean",TA98; [15],12
same,efficacy (maximum growth inhibition observed),"Caki-1 cancer [1]; Caki-1 cancer, 48 h",84.40% ± 3.86%
same,EC50,"Caki-1 cancer [1]; Homo sapiens, CAKI-1, 48 h",4.93 ± 0.22 µM
same,percentages of cells in the G0-G1 phase of the cell cycle,Caki-1 cancer [2],increased the percentages of cells in the G0-G1 phase
same,"number of revertant colonies, Mean",TA100; [10],136
same,"number of revertant colonies, Mean",TA100; [11],136
same,"number of revertant colonies, Mean",TA100; [12],124
same,"number of revertant colonies, Mean",TA100; [13],171
same,time to decreased expression of Cyclin D1,Cyclin D1,≤ 1 h
same,skin irritancy,[3],did not induce skin irritancy or teratogenicity
same,"number of revertant colonies, Mean",TA1537; [10],23
same,"number of revertant colonies, Mean",TA1537; [11],9
same,"number of revertant colonies, Mean",TA1537; [12],21
same,"number of revertant colonies, Mean",TA1537; [13],21
same,efficacy (maximum growth inhibition observed),786-O cancer,72.00% ± 5.06%
same,percentages of cells in the G0-G1 phase of the cell cycle,normal HK-2 cell lines,increased the percentages of cells in the G0-G1 phase
same,percentage of cells in the quadrant corresponding to apoptosis,Caki-1 cancer cell line,increased the percentage of Caki-1 cancer cells
same,induction of apoptosis in normal cells,[4],did not induce apoptosis
same,mutagenicity of metabolites (number of revertant colonies),five bacterial strains; preincubation with S9 microsomal fractions,no effect on the number of revertant colonies
same,mutagenicity (increase in revertant colony counts),five bacterial strains; without S9,neither SHetA2 nor SHetA3 induced substantial increases in the revertant colony counts
same,"number of revertant colonies, Mean",WP2 uvrA; [14],27
same,"number of revertant colonies, Mean",WP2 uvrA; [16],17
same,"number of revertant colonies, Mean",WP2 uvrA; [15],18
same,"number of revertant colonies, Mean",WP2 uvrA; [17],14
same,"number of revertant colonies, Mean",WP2 uvrA; [18],22
same,"number of revertant colonies, Mean",WP2 uvrA; [19],18
same,"number of revertant colonies, Mean",WP2 uvrA; [20],17
same,"number of revertant colonies, Mean",WP2 uvrA; [21],10
same,"number of revertant colonies, Mean",WP2 uvrA; [22],13
same,"number of revertant colonies, Mean",WP2 uvrA; [23],12
same,EC50,RTC91696 normal; Homo sapiens,4.57 ± 0.49 µM
same,efficacy (maximum growth inhibition observed),RTC91696 normal; [9],36.84% ± 6.80%
same,"number of revertant colonies, Mean",TA1535; [14],15
same,"number of revertant colonies, Mean",TA1535; [16],19
same,"number of revertant colonies, Mean",TA1535; [15],20
same,"number of revertant colonies, Mean",TA1535; [17],26
same,"number of revertant colonies, Mean",TA1535; [18],22
same,"number of revertant colonies, Mean",TA1535; [19],18
same,"number of revertant colonies, Mean",TA1535; [20],19
same,"number of revertant colonies, Mean",TA1535; [21],21
same,"number of revertant colonies, Mean",TA1535; [22],22
same,"number of revertant colonies, Mean",TA1535; [23],16
same,sensitivity of A498 xenograft,[5],did not exhibit significant sensitivity
same,"liver damage (necrosis, fatty changes, inflammation in portal tracts)",[6],no liver damage
same,time to inhibition of NF-κB activity,[7]; 10 µmol/L SHetA2,≤ 30 min
same,tumor necrosis factor α induced NF-κB transcriptional activity,"[7]; 10 µmol/L SHetA2, 20 ng/mL TNFα, 4 or 8 h",significantly inhibited
same,time to upregulation of E-Cadherin mRNA,E-Cadherin mRNA,≤ 1 h
same,induction of E-Cadherin steady-state mRNA,E-Cadherin mRNA; 4 hours of treatment,20 fold
same,induction of E-Cadherin steady-state mRNA,E-Cadherin mRNA; 24 hours of treatment,60 fold
same,tumor-related deaths,[8]; 20 mg/kg/day oral,3
same,tumor-related deaths,[8]; 40 mg/kg/day oral,6
same,maximal growth inhibition of xenograft tumors,"[8]; 60 mg/kg/day oral for 30 days, day 34 (23rd day of treatment)",36%
same,tumor-related deaths,[8]; 60 mg/kg/day oral,6
same,body weight of the animals compared with the control group,"[8]; 20, 40, 60 mg/kg/day oral for 30 days",None of the treatment concentrations altered the body weight
same,reduction of xenograft tumor sizes,[8]; 20 and 40 mg/kg/day oral for 30 days,not statistically significant
same,efficacy (maximum growth inhibition observed),HK-2 normal; HK-2 normal,51.02% ± 7.07%
same,EC50,HK-2 normal; Homo sapiens,4.5 ± 0.28 µM
same,time to cleavage of PARP-1 and Caspase 3,PARP-1 and Caspase 3,≤ 16 h
